According to the M2OR odorant receptor database:

Key:
Details in all cases: stereoisomer not certain
[1] = target: T1, OR10G2 (Homo sapiens) (UniProt Q8NGC3)
T1 sequence (whole entry): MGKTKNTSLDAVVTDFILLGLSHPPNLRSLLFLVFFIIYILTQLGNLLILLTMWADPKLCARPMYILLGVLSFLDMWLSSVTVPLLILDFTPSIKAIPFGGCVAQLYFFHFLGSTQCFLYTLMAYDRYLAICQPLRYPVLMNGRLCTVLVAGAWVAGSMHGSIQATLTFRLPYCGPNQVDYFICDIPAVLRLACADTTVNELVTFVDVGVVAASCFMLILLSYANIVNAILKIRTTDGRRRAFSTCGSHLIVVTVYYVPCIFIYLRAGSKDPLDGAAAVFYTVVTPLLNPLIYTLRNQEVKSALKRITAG
Method in brief: (§1)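 Transient luciferase assays in mammalian cell lines were common, though methods varied by source. The values come from published papers and their supplementary material, with extra details from the original authors when needed. Responsive refers to a measured signal the original authors judged statistically different from baseline, and non-responsive (inactive) to the remainder.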

[2] = target: T2, OR10G3 (Homo sapiens) (UniProt Q8NGC4)
T2 sequence (whole entry): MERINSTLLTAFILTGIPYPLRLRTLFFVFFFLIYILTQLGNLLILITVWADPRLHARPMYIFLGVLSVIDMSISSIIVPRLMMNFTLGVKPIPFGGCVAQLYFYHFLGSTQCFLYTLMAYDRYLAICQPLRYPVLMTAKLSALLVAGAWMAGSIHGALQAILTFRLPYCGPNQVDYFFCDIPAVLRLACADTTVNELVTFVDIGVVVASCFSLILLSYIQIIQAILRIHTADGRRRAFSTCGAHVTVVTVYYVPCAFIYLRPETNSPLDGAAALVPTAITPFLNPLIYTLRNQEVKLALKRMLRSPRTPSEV
Method in brief: as §1

[3] = target: T3, OR10G4 (Homo sapiens) (UniProt Q8NGN3)
T3 sequence (whole entry): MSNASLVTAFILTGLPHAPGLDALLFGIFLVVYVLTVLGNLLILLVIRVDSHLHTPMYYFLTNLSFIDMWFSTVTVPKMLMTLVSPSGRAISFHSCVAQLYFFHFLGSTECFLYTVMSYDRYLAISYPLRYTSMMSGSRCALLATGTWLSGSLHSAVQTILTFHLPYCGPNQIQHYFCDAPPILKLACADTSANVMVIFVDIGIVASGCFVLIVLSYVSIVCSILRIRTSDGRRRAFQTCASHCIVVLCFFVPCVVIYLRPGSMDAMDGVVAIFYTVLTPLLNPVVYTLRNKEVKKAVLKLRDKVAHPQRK
Method in brief: as §1

[4] = target: T4, OR10G6 (Homo sapiens) (UniProt Q8NH81)
T4 sequence (whole entry): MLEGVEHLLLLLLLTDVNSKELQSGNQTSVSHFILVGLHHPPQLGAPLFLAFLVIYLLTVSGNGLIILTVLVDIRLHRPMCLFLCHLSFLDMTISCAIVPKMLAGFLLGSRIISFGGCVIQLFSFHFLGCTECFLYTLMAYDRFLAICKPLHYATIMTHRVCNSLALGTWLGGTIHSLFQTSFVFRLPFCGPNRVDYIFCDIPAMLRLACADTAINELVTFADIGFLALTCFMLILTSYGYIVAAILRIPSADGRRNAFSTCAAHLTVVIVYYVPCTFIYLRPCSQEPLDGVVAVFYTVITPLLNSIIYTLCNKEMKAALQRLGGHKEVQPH
Method in brief: as §1

[5] = target: T5, OR10G7 (Homo sapiens) (UniProt Q8NGN6)
T5 sequence (whole entry): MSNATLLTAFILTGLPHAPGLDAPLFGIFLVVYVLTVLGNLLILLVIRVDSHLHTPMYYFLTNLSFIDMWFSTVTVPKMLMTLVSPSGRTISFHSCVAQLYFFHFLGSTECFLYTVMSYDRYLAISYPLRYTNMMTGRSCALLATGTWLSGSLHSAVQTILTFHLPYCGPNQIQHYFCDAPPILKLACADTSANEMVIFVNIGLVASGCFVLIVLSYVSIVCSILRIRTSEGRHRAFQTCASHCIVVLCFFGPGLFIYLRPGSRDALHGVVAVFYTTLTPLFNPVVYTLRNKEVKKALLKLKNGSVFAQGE
Method in brief: as §1

[6] = target: T6, OR10G8 (Homo sapiens) (UniProt Q8NGN5)
T6 sequence (whole entry): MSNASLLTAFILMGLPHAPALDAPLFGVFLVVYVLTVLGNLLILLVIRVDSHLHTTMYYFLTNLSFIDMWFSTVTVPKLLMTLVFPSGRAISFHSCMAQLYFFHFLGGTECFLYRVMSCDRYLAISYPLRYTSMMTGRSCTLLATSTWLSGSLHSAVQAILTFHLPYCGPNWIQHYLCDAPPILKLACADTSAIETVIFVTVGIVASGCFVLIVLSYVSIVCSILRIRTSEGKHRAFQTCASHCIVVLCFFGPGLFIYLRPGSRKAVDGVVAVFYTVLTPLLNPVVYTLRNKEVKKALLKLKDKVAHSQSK
Method in brief: as §1

[7] = target: T7, OR10G9 (Homo sapiens) (UniProt Q8NGN4)
T7 sequence (whole entry): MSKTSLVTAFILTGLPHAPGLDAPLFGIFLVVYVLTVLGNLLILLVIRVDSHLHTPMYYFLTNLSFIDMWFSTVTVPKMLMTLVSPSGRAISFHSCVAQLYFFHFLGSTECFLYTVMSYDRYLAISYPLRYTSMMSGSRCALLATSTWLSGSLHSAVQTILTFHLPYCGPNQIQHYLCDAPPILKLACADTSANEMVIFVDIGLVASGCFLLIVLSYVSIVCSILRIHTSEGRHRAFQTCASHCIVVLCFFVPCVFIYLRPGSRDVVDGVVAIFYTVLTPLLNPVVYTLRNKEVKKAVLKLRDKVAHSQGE
Method in brief: as §1

[8] = target: T8, OR10H1 (Homo sapiens) (UniProt Q9Y4A9)
T8 sequence (whole entry): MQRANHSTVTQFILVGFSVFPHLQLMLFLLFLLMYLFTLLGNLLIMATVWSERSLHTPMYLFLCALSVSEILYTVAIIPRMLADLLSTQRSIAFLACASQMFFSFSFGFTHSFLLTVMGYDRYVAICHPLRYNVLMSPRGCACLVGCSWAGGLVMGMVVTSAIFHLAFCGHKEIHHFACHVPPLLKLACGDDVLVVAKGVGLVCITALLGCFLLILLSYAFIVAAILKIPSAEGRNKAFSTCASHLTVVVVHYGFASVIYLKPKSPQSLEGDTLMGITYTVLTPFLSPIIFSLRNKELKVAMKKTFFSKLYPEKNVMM
Method in brief: as §1

[9] = target: T9, OR10H2 (Homo sapiens) (UniProt O60403)
T9 sequence (whole entry): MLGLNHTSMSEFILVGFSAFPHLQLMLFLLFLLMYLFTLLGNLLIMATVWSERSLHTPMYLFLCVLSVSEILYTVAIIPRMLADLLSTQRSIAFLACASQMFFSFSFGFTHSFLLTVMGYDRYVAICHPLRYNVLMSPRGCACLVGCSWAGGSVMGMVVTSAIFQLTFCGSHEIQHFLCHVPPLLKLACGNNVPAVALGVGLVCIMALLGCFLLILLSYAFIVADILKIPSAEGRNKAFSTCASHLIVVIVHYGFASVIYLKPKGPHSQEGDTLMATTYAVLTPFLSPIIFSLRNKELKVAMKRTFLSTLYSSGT
Method in brief: as §1

[10] = target: T10, OR10H3 (Homo sapiens) (UniProt O60404)
T10 sequence (whole entry): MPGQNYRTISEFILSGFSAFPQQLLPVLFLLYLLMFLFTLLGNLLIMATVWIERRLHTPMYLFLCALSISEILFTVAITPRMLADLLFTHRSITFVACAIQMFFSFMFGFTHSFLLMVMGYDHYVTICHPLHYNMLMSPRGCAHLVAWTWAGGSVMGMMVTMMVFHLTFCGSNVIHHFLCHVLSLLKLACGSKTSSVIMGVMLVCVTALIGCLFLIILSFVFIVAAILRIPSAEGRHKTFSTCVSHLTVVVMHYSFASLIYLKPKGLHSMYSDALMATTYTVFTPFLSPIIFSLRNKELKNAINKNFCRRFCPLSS
Method in brief: as §1

Measured: odorant receptor agonist call;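 note: active if original authors judged signal statistically different from baseline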

CCCC(S)CCOC(C)=O (stereo not given)
inactive: all assays above
